Type in all cases: functional, cell-based
The test system of one assay is MCF7. As to the kind of experiment: Cytotoxicity against human MCF7 cells at 20 uM after 72 hrs by MTT assay. An outline of the steps: (§1)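 Single-concentration screen: compound at 20 μM applied to cells plated at 1×10^3–30×10^3 cells/well (density set by cell type), 72 h at 37 °C, 5% CO2. Viability read by MTT, triplicate wells, experiment repeated three times; result given as % proliferation versus control.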
(Tetrazolium assays rely on reduction of a dye to a coloured formazan, in cell work by metabolically active cells.)

For assay [1], the system named is Jurkat. Briefly: Cytotoxicity against human Jurkat cells at 20 uM after 72 hrs by XTT assay. An outline of the steps: (§2)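 XTT screen at a single concentration: cells seeded at 1×10^3–30×10^3 cells/well depending on cell type, exposed to 20 μM for 72 h at 37 °C, 5% CO2, then read by XTT. Triplicate wells, three independent repeats; output is % proliferation relative to control.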

Assay [2] has as its system HeLa. As to the kind of experiment: Cytotoxicity against human HeLa cells after 72 hrs by MTT assay. An outline of the steps:
(§3)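 MTT dose–response: exponentially growing HeLa (1×10^3 cells/well) or HepG2 (8×10^3 cells/well, DMEM + 10% FBS, 1 mM pyruvate) seeded, left 24 h, then given a compound range in DMSO (final <0.1%) for 72 h. MTT 0.5 mg/ml for 1 h, formazan dissolved in DMSO, read at 550 nm. IC50 vs untreated by non-linear regression, mean ± SD of at least three experiments.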

Assay [3] has as its system HepG2. As to the kind of experiment: Cytotoxicity against human HepG2 cells after 72 hrs by MTT assay. The note with it: HepG2, 72 h. The gist of the method:
as §3

Assay [4] relates to HeLa. Briefly: Cytotoxicity against human HeLa cells at 20 uM after 72 hrs by MTT assay. The gist of the method:
as §1

A further assay deals with HT-29. As to the kind of experiment: Cytotoxicity against human HT-29 cells at 20 uM after 72 hrs by MTT assay. An outline of the steps:
as §1

The next assay concerns A-375. Briefly: Cytotoxicity against human A375 cells at 20 uM after 72 hrs by MTT assay. An outline of the steps:
as §1

The test system of assay [5] is HepG2. Briefly: Cytotoxicity against human HepG2 cells at 20 uM after 72 hrs by MTT assay. An outline of the steps:
as §1

A further assay has as its system SH-SY5Y. Briefly: Cytotoxicity against human SH-SY5Y cells at 20 uM after 72 hrs by XTT assay. An outline of the steps:
as §2

Assay [6] has as its system Jurkat. Briefly: Cytotoxicity against human Jurkat cells after 72 hrs by XTT assay. An outline of the steps:
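Jurkat cells (RPMI 1640, 10% FBS, 2 mM glutamine) in exponential growth plated at 5.5×10^3 cells/well and treated in triplicate with a concentration range or DMSO vehicle for 72 h. XTT labeling mix added, 4 h, absorbance at 450 nm. IC50 vs untreated by non-linear regression; mean ± SD of ≥3 experiments.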

The subject of the next assay is MIA PaCa-2. As to the kind of experiment: Cytotoxicity against human MIAPaCa2 cells at 20 uM after 72 hrs by MTT assay. The gist of the method: as §1

Active and inactive are the calls of the source. The calls are words filed in the database; no cut-off is given here. Bounds are passed on as bounds.

As a reminder, the IC50 is the concentration at which inhibition is half-maximal. Lower therefore signals inhibition by little substance. For the compound `C=C(C)[C@@H]1CC[C@]2(COC(=O)n3ccnc3)CC[C@]3(C)[C@H](CC[C@@H]4[C@@]5(C)CC[C@H](O)C(C)(C)[C@@H]5CC[C@]43C)[C@@H]12`, the outcome in the assay with MCF7, in the assay on Jurkat [1], in the assay with HeLa [4], with HT-29, in the assay on A-375 and in the assay with HepG2 [5] was Active. Also, the result in the assay with SH-SY5Y and with MIA PaCa-2 was Active. Besides, the IC50 was determined as 7.6 µM in the assay with HeLa [2], 4.2 µM in the assay on HepG2 [3] and 16.3 µM in the assay with Jurkat [6].
With `C=C(C)[C@@H]1CC[C@]2(COC(=O)n3ccnc3)CC[C@]3(C)[C@H](CC[C@@H]4[C@@]5(C)CC[C@H](OC(C)=O)C(C)(C)[C@@H]5CC[C@]43C)[C@@H]12`, the IC50 with HeLa [2], with HepG2 [3] and in the assay on Jurkat [6] was > 30 µM throughout.
`C=C(C)[C@@H]1CC[C@]2(C(=O)OC)CC[C@]3(C)[C@H](CC[C@@H]4[C@@]5(C)CC[C@H](OC(=O)n6ccnc6)C(C)(C)[C@@H]5CC[C@]43C)[C@@H]12`: the IC50 with HeLa [2] came to 8.2 µM; in the assay on HepG2 [3], 4.3 µM; with Jurkat [6], 9.9 µM.
`C=C(C)[C@@H]1CC[C@]2(C(=O)O)CC[C@]3(C)[C@H](CC[C@@H]4[C@@]5(C)CC[C@H](O)C(C)(C)[C@@H]5CC[C@]43C)[C@@H]12` [BETULINIC ACID]: the outcome in the assay with MCF7, in the assay on Jurkat [1], in the assay with HeLa [4], in the assay with HT-29, in the assay with A-375 and in the assay with HepG2 [5] was Active. In addition, the result in the assay with SH-SY5Y and with MIA PaCa-2 was Active. In addition, the figures for the 50% inhibitory concentration (IC50) in the assay on HeLa [2], in the assay on HepG2 [3] and in the assay on Jurkat [6] were 26 µM, 36.4 µM and 26.9 µM, respectively.
Consider `C=C(C)[C@@H]1CC[C@]2(C(=O)n3ccnc3)CC[C@]3(C)[C@H](CC[C@@H]4[C@@]5(C)C=C(O)C(=O)C(C)(C)[C@@H]5CC[C@]43C)[C@@H]12`, for which the result with MCF7, in the assay with Jurkat [1], in the assay with HeLa [4], with HT-29, with A-375 and in the assay on HepG2 [5] was Active. The result with SH-SY5Y and with MIA PaCa-2 was Active. Further, the IC50 with HeLa [2] was determined as 4.6 µM; with HepG2 [3] it was 6.5 µM; in the assay with Jurkat [6] it was 7 µM.
Consider `C[C@@H](C=O)[C@@H]1CC[C@]2(COC(=O)n3ccnc3)CC[C@]3(C)[C@H](CC[C@@H]4[C@@]5(C)CC[C@H](O)C(C)(C)[C@@H]5CC[C@]43C)[C@@H]12`, for which the outcome with MCF7, with Jurkat [1], with HeLa [4], in the assay on HT-29, in the assay with A-375 and with HepG2 [5] was Active. The outcome in the assay on SH-SY5Y and in the assay on MIA PaCa-2 was Active. Further, the figures for the IC50 in the assay on HeLa [2], with HepG2 [3] and in the assay with Jurkat [6] were 11.1 µM, 11.5 µM and 13.7 µM, respectively.
For the compound `C=C(C)[C@@H]1CC[C@]2(C(=O)n3ccnc3)CC[C@]3(C)[C@H](CC[C@@H]4[C@@]5(C)CCC(=O)C(C)(C)[C@@H]5CC[C@]43C)[C@@H]12`, the figures for the IC50 in the assay with HeLa [2], with HepG2 [3] and in the assay with Jurkat [6] were 2 µM, 0.8 µM and 1.4 µM, respectively.
Take `C=C(COC)[C@@H]1CC[C@]2(COC(=O)n3ccnc3)CC[C@]3(C)[C@H](CC[C@@H]4[C@@]5(C)CC[C@H](O)C(C)(C)[C@@H]5CC[C@]43C)[C@@H]12`: the result in the assay with MCF7, in the assay with Jurkat [1], in the assay with HeLa [4], in the assay on HT-29, with A-375 and in the assay on HepG2 [5] was Active. Further, the outcome in the assay on SH-SY5Y and in the assay with MIA PaCa-2 was Active. Also, the results for the IC50 in the assay on HeLa [2], in the assay on HepG2 [3] and with Jurkat [6] were 9.8 µM, 8.3 µM and 12.2 µM, respectively.
As for `C=C(C)[C@@H]1CC[C@]2(CO)CC[C@]3(C)[C@H](CC[C@@H]4[C@@]5(C)CC[C@H](OC(=O)n6ccnc6)C(C)(C)[C@@H]5CC[C@]43C)[C@@H]12`, the IC50 is 3 µM in the assay on HeLa [2], 2 µM in the assay on HepG2 [3] and 11.1 µM with Jurkat [6].
Turning to `C=C(C)[C@@H]1CC[C@]2(C(=O)O)CC[C@]3(C)[C@H](CC[C@@H]4[C@@]5(C)CC[C@H](OC(=O)n6ccnc6)C(C)(C)[C@@H]5CC[C@]43C)[C@@H]12`, the outcome in the assay on MCF7, in the assay on Jurkat [1], in the assay with HeLa [4], with HT-29, in the assay on A-375 and with HepG2 [5] was Active. The outcome in the assay on SH-SY5Y and with MIA PaCa-2 was Active. Moreover, the values for the IC50 with HeLa [2], in the assay on HepG2 [3] and in the assay on Jurkat [6] were 5.1 µM, 6.2 µM and 5.2 µM, respectively.
`C=C(C)[C@@H]1CC[C@]2(C(=O)n3ccnc3)CC[C@]3(C)[C@H](CC[C@@H]4[C@@]5(C)CC[C@H](OC(=O)n6ccnc6)C(C)(C)[C@@H]5CC[C@]43C)[C@@H]12`: the IC50 worked out at 8.2 µM in the assay on HeLa [2], 2.9 µM in the assay on HepG2 [3] and 6 µM with Jurkat [6].
Regarding `C=C(COC)[C@@H]1CC[C@]2(COC(=O)n3ccnc3)CC[C@]3(C)[C@H](CC[C@@H]4[C@@]5(C)CC[C@H](OC(=O)n6ccnc6)C(C)(C)[C@@H]5CC[C@]43C)[C@@H]12`, the 50% inhibitory concentration (IC50) in the assay with HeLa [2] was > 30 µM; in the assay on HepG2 [3], 19.6 µM; in the assay with Jurkat [6], 16.2 µM.
Regarding `C[C@@H](C=O)[C@@H]1CC[C@]2(COC(=O)n3ccnc3)CC[C@]3(C)[C@H](CC[C@@H]4[C@@]5(C)CC[C@H](OC(=O)n6ccnc6)C(C)(C)[C@@H]5CC[C@]43C)[C@@H]12`, the IC50 in the assay on HeLa [2] is 19.2 µM; in the assay on HepG2 [3], 26.1 µM; in the assay with Jurkat [6], 20.2 µM.
In the case of `C=C(C)[C@@H]1CC[C@]2(COC(=O)n3ccnc3)CC[C@]3(C)[C@H](CC[C@@H]4[C@@]5(C)CC[C@H](OC(=O)n6ccnc6)C(C)(C)[C@@H]5CC[C@]43C)[C@@H]12`, the half-maximal inhibitory concentration (IC50) in the assay with HeLa [2], with HepG2 [3] and with Jurkat [6] was > 30 µM each time.
Regarding `C=C(C)[C@@H]1CC[C@]2(C(=O)n3ccnc3)CC[C@]3(C)[C@H](CC[C@@H]4[C@@]5(C)C=CC(=O)C(C)(C)[C@@H]5CC[C@]43C)[C@@H]12`, the IC50 was found to be 3 µM in the assay with HeLa [2], 1.7 µM with HepG2 [3] and 2.3 µM in the assay on Jurkat [6].
For `C=C(C)[C@@H]1CC[C@]2(COC(C)=O)CC[C@]3(C)[C@H](CC[C@@H]4[C@@]5(C)CC[C@H](OC(=O)n6ccnc6)C(C)(C)[C@@H]5CC[C@]43C)[C@@H]12` the same measures were > 30 µM, > 30 µM and > 30 µM.
`C=C(C)[C@@H]1CC[C@]2(C(=O)n3ccnc3)CC[C@]3(C)[C@H](CC[C@@H]4[C@@]5(C)C=C(OC(=O)n6ccnc6)C(=O)C(C)(C)[C@@H]5CC[C@]43C)[C@@H]12`: the IC50 in the assay on HeLa [2] was found to be 3.9 µM; in the assay on HepG2 [3] it was 4 µM; in the assay on Jurkat [6] it was 8.1 µM.

Source of the values: ChEMBL document CHEMBL1152543, “Novel semisynthetic derivatives of betulin and betulinic acid with cytotoxic activity” (Bioorg Med Chem, 2009).
